Test results published in ChEMBL document CHEMBL1158826, “Anti-inflammatory activity of verminoside from Kigelia africana and evaluation of cutaneous irritation in cell cultures and reconstituted human epidermis” (J Nat Prod, 2005).
The source made the active and inactive calls. No cut-off for these calls is given here.

What was measured:
Skin epidermis = assay: Effect on morphological changes in reconstituted human epidermis model assessed as induction of tissue degeneration and necrosis after 24 hrs; assay type: functional
Outline: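 Reconstituted epidermis was dosed topically with PBS solutions at 1-3% (extract) or 0.25-1% (compound), with PBS and SDS 0.25% as controls. After 24 or 72 h, tissues were fixed in 10% formalin, dehydrated through ethanol and toluene, and paraffin-embedded. Sections of 5 µm were stained with H&E and examined by light microscopy at 200×.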

Homo sapiens [1] = organism: Homo sapiens; assay: Antiinflammatory activity against reconstituted human epidermis model assessed as inhibition of IL1alpha release after 24 hrs by ELISA relative to control; assay type: functional; settings: Skin epidermis
Outline: (§1)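 Reconstituted human epidermis (0.63 cm2, differentiated from normal human keratinocytes) received 50 µL of PBS solutions applied topically. Concentrations were 1, 2, 3% for extract and 0.25, 0.5, 1% for pure compound. Tissues were held at 37 °C, 5% CO2, with daily medium change. Underlying medium was collected at 24 or 72 h and IL-1α (pg/mL) quantified by ELISA. Controls were PBS and SDS 0.25%. Three independent experiments.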

Homo sapiens [2] = organism: Homo sapiens; assay: Antiinflammatory activity against reconstituted human epidermis model assessed as inhibition of IL1alpha release after 72 hrs by ELISA relative to control; assay type: functional; settings: Skin epidermis; outline: as §1
J774.A1 [3] = assay: Cytotoxicity against mouse J774A1 macrophages grown in monolayers by MTT assay; assay type: cell-based
Outline: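 Monolayer J774.A1 cells were exposed to test solutions in PBS, 0.01-1 mM for pure compounds and 1-1000 µg/mL for extract. Viability was read by MTT assay and expressed as % of PBS-treated controls. Experiments were repeated at least three times with three or more observations each. ANOVA with Bonferroni.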

J774.A1 [4] = assay: Antiinflammatory activity against mouse J774A1 macrophages assessed as inhibition of LPS-induced iNOS expression at 1 mM treated 1 hr before LPS challenge and measured after 24 hrs by Western blot analysis; assay type: functional, cell-based
Outline: (§2)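 J774.A1 cells were given test solutions in PBS (0.01-1 mM) 1 h before and together with LPS (6 × 103 u/mL). After 24 h with LPS, cells were lysed and iNOS protein detected by Western blot with densitometry. Results are % inhibition versus LPS alone, from 3-6 independent experiments in triplicate. One-way ANOVA.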

J774.A1 [5] = assay: Antiinflammatory activity against mouse J774A1 macrophages assessed as inhibition of LPS-induced iNOS expression pretreated for 1 hr before LPS challenge and measured after 24 hrs by Western blot analysis; assay type: functional, cell-based; outline: as §2
[6] = Cytotoxicity against reconstituted human epidermal cells assessed as cell viability after 72 hrs by MTT assay; assay type: cell-based
Outline: (§3)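 Epidermis tissues were dosed topically with 50 µL of PBS solutions (extract 1-3%, compound 0.25-1%) in duplicate and kept at 37 °C, 5% CO2 for 24 or 72 h, with medium changed daily. Controls were PBS pH 7.2 and SDS 0.25%. After washing, MTT (0.5 mg/mL) was added for 3 h at 37 °C and OD read at 570 nm. Results are % viability versus PBS-treated epidermis.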

[7] = Cytotoxicity against reconstituted human epidermal cells assessed as cell viability after 24 hrs by MTT assay; assay type: cell-based; outline: as §3
J774.A1 [8] = assay: Antiinflammatory activity against mouse J774A1 macrophages assessed as inhibition of LPS-induced NO release pretreated for 1 hr before LPS challenge measured after 24 hrs by Griess method; assay type: functional, cell-based
Outline: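 Nitrite measured in medium by Griess reaction 24 h after LPS (6 × 103 u/mL). J774.A1 cells plated at 1.5 × 106 in P60 plates. Test solutions in PBS (0.01-1 mM) were added 1 h before and again together with LPS. Nitrite was read against a sodium nitrite standard curve in culture medium. Inhibition is given as % versus LPS-only cells. At least 3 independent experiments, 3 replicates each.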

## CCCCCCCCCCCCOS(=O)(=O)[O-].[Na+]
Skin epidermis
  Activity: Active
Homo sapiens [1]
  Activity: 250 pg/mL
Homo sapiens [2]
  Activity: 110 pg/mL

## C[C@@H]1O[C@@H](O[C@@H]2[C@@H](O)[C@H](OCCc3ccc(O)c(O)c3)O[C@H](CO)[C@H]2OC(=O)/C=C/c2ccc(O)c(O)c2)[C@H](O)[C@H](O)[C@H]1O [ACETOSIDE]
J774.A1 [3]
  EC50: 490 µM
J774.A1 [4]
  Activity: Active

## O=C(/C=C/c1ccc(O)c(O)c1)O[C@@H]1C2C=CO[C@H](O[C@@H]3O[C@H](CO)[C@@H](O)[C@H](O)[C@H]3O)C2[C@]2(CO)O[C@H]12 (some centres undefined) [VERMINOSIDE]
J774.A1 [5]
  Activity: Dose-dependent effect
[6]
  Activity: Non-toxic
[7]
  Activity: Non-toxic
J774.A1 [8]
  Activity: Dose-dependent effect
